Publication PMC4123937 (Molecular Pharmaceutics, 2014)

Tested on: 4T1 mammary tumors
Assay type: in vivo, mouse (BALB/c)
Settings: Alexa546-pHLIP i.v., time points 2, 4, 24, 48 h
Procedure, shortened: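 Female BALB/c mice, s.c. 4T1 cells (8 × 10^5 cells/0.1 mL) in right flank; used at ~6 mm tumor diameter. Single tail-vein dose of 5 nmol (100 μL of 50 μM) Alexa546-labeled peptide in PBS. Necropsy at 2, 4, 24, 48 h; excised tumor, muscle, kidney, liver imaged immediately; mean fluorescence intensity quantified. Six mice per construct.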

Row | Sequence | Time postinjection of maximal renal fluorescence signal (kidney) | Time postinjection of maximum fluorescence signal in tumor (4T1 tumor)
1 | ACDDQNPWRAYLDLLFPTDTLLLDLLW [Var3] | 24 h | 
2 | ACEEQNPWARYLEWLFPTETLLLEL [Var7] |  | 4 h
